Reference: ChEMBL document CHEMBL3259808, “Optimization of antitrypanosomatid agents: identification of nonmutagenic drug candidates with in vivo activity” (J Med Chem, 2014)

Experiment: Selectivity index, ratio of IC50 for human RBC to IC50 for Trypanosoma cruzi Sylvio X-10 amastigotes
How it was run: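 Hemolysis: washed human erythrocytes (2% w/v in PBS) incubated 24 h at 37 °C with compound at final 50, 100 and 200 μM. Ten replicates per concentration. Hemoglobin release read at 405 nm against water lysis as 100%; amphotericin B 1.5 μM was the positive control. SI = IC50 red cells / parasite IC50 (Sylvio X-10 amastigotes or Tulahuen 2 epimastigotes).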

Molecule `Br.C=CCn1c(-c2ccc(Cl)cc2)cs\c1=N/N=C/C=C/c1ccco1.O` has a Ratio IC50 of over 234.
